According to ChEMBL document CHEMBL1135483, “N-Substituted 4-amino-3,3-dipropyl-2(3H)-furanones: new positive allosteric modulators of the GABA(A) receptor sharing electrophysiological properties with the anticonvulsant loreclezole” (2002):

Legend:
[1] = target: T1, GABA-A receptor; anion channel (Rattus norvegicus) (UniProt O09028+P15431+P18506+P18508+P19969+P20236+P23574+P23576+P28471+P28473+P30191+P62813+P63079+P63138+Q91ZM7+Q9ES14); assay: (§1) Displacement of [3H]muscimol from Gamma-aminobutyric acid A (GABA-A) receptor of rat brain membranes at 100 uM; format: cell membranes; conditions: Membrane
How it was run: (§2)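 Cerebellar or forebrain rat membranes, about 1 mg/mL protein, were incubated 90 min at 4 °C with 2 nM [3H]muscimol in 50 mM Tris-citrate pH 7.4 with 150 mM NaCl. Nonspecific binding was taken with 10 µM GABA. Filters were rinsed twice with ice-cold buffer and counted by scintillation. Result is % displacement or stimulation; at least three experiments in triplicate.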

[2] = target: T1, GABA-A receptor; anion channel (Rattus norvegicus); assay: Displacement of [35S]TBPS from Gamma-aminobutyric acid A (GABA-A) receptor of rat brain membranes at 100 uM; format: cell membranes; conditions: Membrane
How it was run: (§3)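 Rat cerebellum or forebrain (brain minus cerebellum) membranes, about 1 mg/mL protein, were incubated with 2 nM [35S]-TBPS in 50 mM Tris-citrate pH 7.4 plus 200 mM NaBr for 180 min at room temperature. Nonspecific binding was defined with 10 µM TBPS. Samples were filtered on GF/B and counted by scintillation. Result is % displacement; at least three experiments in triplicate.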

[3] = target: T1, GABA-A receptor; anion channel (Rattus norvegicus); assay: Displacement of [3H]flunitrazepam from GABA-A receptor of rat brain membranes at 100 uM; format: cell membranes; conditions: Membrane
How it was run: as §2, with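 “[3H]flunitrazepam” for “[3H]muscimol”, “set” for “taken”, “diazepam. Samples” for “GABA. Filters”, “filtered on GF/B” for “rinsed twice with ice-cold buffer”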

[4] = target: T2, GABA-A receptor; alpha-1/beta-2/gamma-2 (Rattus norvegicus) (UniProt P18508+P62813+P63138); assay: Percent stimulation of GABA-induced currents in Xenopus Oocytes expressing rat GABA-A receptor alpha-1-beta-2-gamma-2 subunits at 50 uM; format: functional, cell-based
How it was run: (§4)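 Xenopus laevis oocytes were injected with cRNA for rat receptor subunits and recorded by two-electrode voltage clamp at -80 mV. Bath was 90 mM NaCl, 1 mM KCl, 1 mM MgCl2, 1 mM CaCl2, 10 mM Na-Hepes pH 7.4. GABA giving about 2-4% of maximal current was applied for 20 s alone or with compound, with 4 min washout. Result is % change in current; average of three.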

[5] = target: T2, GABA-A receptor; alpha-1/beta-2/gamma-2 (Rattus norvegicus); assay: (§5) Percent stimulation of GABA-induced currents in Xenopus Oocytes expressing rat GABA-A receptor alpha-1-beta-2-gamma-2 subunits at 200 uM; format: functional, cell-based
How it was run: (§6)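 Oocytes expressing recombinant rat α1β2γ2 GABA-A receptors (cRNA injected in 5 mM K-Hepes, pH 6.8) were recorded by two-electrode voltage clamp at -80 mV in 90 mM NaCl, 1 mM KCl, 1 mM MgCl2, 1 mM CaCl2, 10 mM Na-Hepes, pH 7.4. Compound was co-applied with GABA at 2-4% of maximal current for 20 s, then 4 min washout. Values are the mean of three assays ± SEM.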

[6] = target: T1, GABA-A receptor; anion channel (Rattus norvegicus); assay: Displacement of [3H]-muscimol from Gamma-aminobutyric acid A (GABA-A) receptor of Rat forebrain at 100 uM; how it was run: as §2
[7] = target: T2, GABA-A receptor; alpha-1/beta-2/gamma-2 (Rattus norvegicus); assay: Percent stimulation of GABA-induced currents in Xenopus Oocytes expressing rat GABA-A receptor alpha-1-beta-2-gamma-2 subunits at 100 uM; format: functional, cell-based; how it was run: as §4
[8] = target: T1, GABA-A receptor; anion channel (Rattus norvegicus); assay: Displacement of [3H]flunitrazepam from GABA-A receptor of rat forebrain tissue at 100 uM
How it was run: as §2, with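 “[3H]flunitrazepam” for “[3H]muscimol”, “set” for “taken”, “diazepam. Samples” for “GABA. Filters”, “filtered on GF/B” for “rinsed twice with ice-cold buffer”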

[9] = target: T2, GABA-A receptor; alpha-1/beta-2/gamma-2 (Rattus norvegicus); assay: as §5; format: functional, cell-based; how it was run: as §6; remark: listed apart in the source
[10] = target: T2, GABA-A receptor; alpha-1/beta-2/gamma-2 (Rattus norvegicus); assay: Percent stimulation of GABA-induced currents in Xenopus Oocytes expressing rat GABA-A receptor alpha-1-beta-2-gamma-2 subunits at 2 uM; format: functional, cell-based; how it was run: as §6
[11] = species: Rattus norvegicus; assay: as §1; format: cell membranes; conditions: Membrane; how it was run: as §2
[12] = test system: GABA-A receptor alpha-1/beta-2 (Rattus norvegicus); assay: Percent stimulation of GABA-induced currents in Xenopus Oocytes expressing rat GABA-A receptor alpha-1-beta-2 subunits at 100 uM
[13] = target: T2, GABA-A receptor; alpha-1/beta-2/gamma-2 (Rattus norvegicus); assay: Percent stimulation of GABA-induced currents in Xenopus Oocytes expressing rat GABA-A receptor alpha-1-beta-2-gamma-2 subunits at 20 uM; format: functional, cell-based; how it was run: as §4
[14] = target: T1, GABA-A receptor; anion channel (Rattus norvegicus); assay: Displacement of [3H]flunitrazepam from GABA-A receptor of rat cerebellar tissues at 100 uM; format: protein-complex assay
How it was run: as §2, with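 “[3H]flunitrazepam” for “[3H]muscimol”, “set” for “taken”, “diazepam. Samples” for “GABA. Filters”, “filtered on GF/B” for “rinsed twice with ice-cold buffer”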

[15] = Percent stimulation of GABA-induced currents in Xenopus Oocytes expressing mutant rat GABA-A receptor alpha-1-beta-2(N265S) subunits at 100 uM; format: functional; how it was run: as §4
[16] = target: T2, GABA-A receptor; alpha-1/beta-2/gamma-2 (Rattus norvegicus); assay: Percent stimulation of GABA-induced currents in Xenopus Oocytes expressing rat GABA-A receptor alpha-1-beta-2-gamma-2 subunits at 5 uM; format: functional, cell-based; how it was run: as §4
[17] = species: Rattus norvegicus; assay: Displacement of [35S]-TBPS from Gamma-aminobutyric acid A (GABA-A) receptor of rat cerebellar tissue at 100 uM; how it was run: as §3
[18] = species: Rattus norvegicus; assay: Displacement of [35S]TBPS from Gamma-aminobutyric acid A (GABA-A) receptor of rat forebrain tissue at 100 uM; how it was run: as §3
[19] = target: T2, GABA-A receptor; alpha-1/beta-2/gamma-2 (Rattus norvegicus); assay: as §5; format: functional, cell-based; how it was run: as §6; remark: listed apart in the source

SMILES | Displacement [1] | Displacement [2] | Displacement [3] | Stimulation [5] | other results
CCCC1(CCC)C(=O)OC[C@H]1NS(=O)(=O)c1ccc2ccccc2c1 (racemic) | 0% | 75% | 0% |  | Stimulation [4]: 4%
CCCC1(CCC)C(=O)OC[C@H]1NS(=O)(=O)N(C)C (racemic) |  |  |  | -1% | 
CCCC1(CCC)C(=O)OC[C@H]1NC(=O)OCc1ccccc1 |  |  |  |  | Stimulation [7]: 104%
O=C1C[C@H](NC(=O)OCc2ccccc2)CO1 (racemic) |  |  |  | 47% | 
C=CCOC(=O)N[C@@H]1COC(=O)C1(CCC)CCC (racemic) |  | 50% |  | 765% | Stimulation [8]: 15%; Stimulation [9]: 765%; Stimulation [10]: 26%; Displacement [11]: 0%; Stimulation [12]: 2130%; Stimulation [13]: 229%; Stimulation [14]: 0%; Stimulation [15]: 627%
O=C1C[C@H](NCc2ccccc2)CO1 (racemic) |  |  |  | 0% | 
CCCC1(CCC)C(=O)OC[C@@H]1NC(=O)OCc1ccccc1 [listing 1 of 2 here] |  |  |  |  | Stimulation [7]: 279%; Stimulation [12]: 324%
C=CC[C@H]1C(=O)OC[C@H]1NCc1ccccc1 (racemic) | 0% | 60% | 0% | 73% | 
CCCC1(CCC)C(=O)OC[C@@H]1NC(=O)OCc1ccccc1 [listing 2 of 2 here] |  |  |  |  | Stimulation [15]: 123%
CCCC1(CCC)C(=O)OC[C@H]1NS(=O)(=O)c1ccc(C(F)(F)F)cc1 (racemic) | 0% |  | -20% | -44% | Displacement [17]: 40%; Displacement [18]: 70%
CCC1(C)CCSC1=O (centres undefined) | 0% | 25% | 0% | 352% | Stimulation [19]: 192%; Stimulation [9]: 386%; Stimulation [10]: 10%; Stimulation [13]: 39%
CCCC1(CCC)C(=O)OC[C@H]1NC(=O)OCC (racemic) | 0% | 30% | 0% | 426% | 

The next lines start with results.

Displacement [1] | Displacement [2] | Displacement [3] | Stimulation [5] | SMILES | other results
 | 75% | -25% | 330% | CCCC1(CCC)C(=O)OC[C@H]1NC(=O)Oc1ccccc1 (racemic) | Displacement [6]: 0%
 |  |  | -16% | CCCC1(CCC)C(=O)OC[C@H]1NS(=O)(=O)c1cccs1 (racemic) | 
0% | 60% | -14% | 115% | C=CCC1(CC=C)C(=O)OC[C@H]1NCc1ccccc1 (racemic) | 
 |  |  | 46% | CCCC1(CCC)C(=O)OC[C@H]1NC(=O)OC(C)(C)C (racemic) | 
 |  |  | -1% | C=CC[C@@H]1C(=O)OC[C@H]1NCc1ccccc1 (racemic) | 
0% | 70% | 0% |  | CCCC1(CCC)C(=O)OC[C@@H]1NC(=O)OCc1ccccc1 (stereo in doubt) | Stimulation [7]: 279%
 | 65% | -15% | 420% | CCCC1(CCC)C(=O)OC[C@H]1NC(=O)c1ccccc1 (racemic) | Displacement [6]: 0%; Stimulation [9]: 420%; Stimulation [10]: 17%; Stimulation [12]: 557%; Stimulation [13]: 207%; Stimulation [15]: 648%
0% | 80% | 0% | -22% | CCCC1(CCC)C(=O)OC[C@H]1NS(=O)(=O)c1ccc(OC)cc1 (racemic) | 
0% | 85% | -25% |  | CCCC1(CCC)C(=O)OC[C@H]1NS(=O)(=O)c1ccc(Cl)cc1 (racemic) | Stimulation [16]: 23%
